# Source: ChEMBL document CHEMBL4033712, “Synthesis and biological evaluation of new C-12(α/β)-(N-) sulfamoyl-phenylamino-14-deoxy-andrographolide derivatives as potent anti-cancer agents” (Bioorg Med Chem Lett, 2017)
# Experiments:
# Type in all cases: functional
# [1] = tested on: CCRF-CEM; assay: Anticancer activity against human CCRF-CEM cells assessed as cell growth at 10 uM after 48 hrs by sulforhodamine B assay relative to control; conditions: read-out: Activity
# Outline: (§1)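 Single-dose NCI-60 panel screen: compound added at 10 µM and the culture incubated 48 h. The end point was read by protein staining with sulforhodamine B. The value is percent growth of treated cells relative to untreated control cells, reported as a mean graph across the panel.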
# [2] = tested on: MOLT-4; assay: Anticancer activity against human MOLT4 cells assessed as cell growth at 10 uM after 48 hrs by sulforhodamine B assay relative to control; conditions: MOLT-4, 48 h, read-out: Activity; outline: as §1
# [3] = tested on: RPMI-8226; assay: Anticancer activity against human RPMI8226 cells assessed as cell growth at 10 uM after 48 hrs by sulforhodamine B assay relative to control; conditions: RPMI-8226, 48 h, read-out: Activity; outline: as §1
# [4] = tested on: SR; assay: Anticancer activity against human SR cells assessed as cell growth at 10 uM after 48 hrs by sulforhodamine B assay relative to control; conditions: read-out: Activity
# Outline: (§2)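 NCI-60 single-dose screen: compound added at 10 µM, cultures incubated 48 h. End point by sulforhodamine B protein-binding dye. Value reported as percent growth of treated cells relative to untreated control cells.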
# [5] = tested on: EKVX; assay: Anticancer activity against human EKVX cells assessed as cell growth at 10 uM after 48 hrs by sulforhodamine B assay relative to control; conditions: read-out: Activity; outline: as §1
# [6] = tested on: HOP-62; assay: Anticancer activity against human HOP62 cells assessed as cell growth at 10 uM after 48 hrs by sulforhodamine B assay relative to control; conditions: HOP-62, 48 h, read-out: Activity; outline: as §1
# [7] = tested on: NCI-H226; assay: Anticancer activity against human NCI-H226 cells assessed as cell growth at 10 uM after 48 hrs by sulforhodamine B assay relative to control; conditions: NCI-H226, 48 h, read-out: Activity; outline: as §1
# [8] = tested on: NCI-H522; assay: Anticancer activity against human NCI-H522 cells assessed as cell growth at 10 uM after 48 hrs by sulforhodamine B assay relative to control; conditions: NCI-H522, 48 h, read-out: Activity; outline: as §1
# [9] = tested on: HCC 2998; assay: Anticancer activity against human HCC2998 cells assessed as cell growth at 10 uM after 48 hrs by sulforhodamine B assay relative to control; conditions: HCC 2998, 48 h, read-out: Activity; outline: as §1
# [10] = tested on: HCT-15; assay: Anticancer activity against human HCT15 cells assessed as cell growth at 10 uM after 48 hrs by sulforhodamine B assay relative to control; conditions: HCT-15, 48 h, read-out: Activity; outline: as §1
# [11] = tested on: HT-29; assay: Anticancer activity against human HT-29 cells assessed as cell growth at 10 uM after 48 hrs by sulforhodamine B assay relative to control; conditions: HT-29, 48 h, read-out: Activity; outline: as §1
# [12] = tested on: SF-268; assay: Anticancer activity against human SF268 cells assessed as cell growth at 10 uM after 48 hrs by sulforhodamine B assay relative to control; conditions: SF-268, 48 h, read-out: Activity; outline: as §1
# [13] = tested on: SF-295; assay: Anticancer activity against human SF295 cells assessed as cell growth at 10 uM after 48 hrs by sulforhodamine B assay relative to control; conditions: SF-295, 48 h, read-out: Activity; outline: as §1
# [14] = tested on: U-251; assay: Anticancer activity against human U251 cells assessed as cell growth at 10 uM after 48 hrs by sulforhodamine B assay relative to control; conditions: U-251, 48 h, read-out: Activity; outline: as §2
# [15] = tested on: LOX IMVI; assay: Anticancer activity against human LOXIMVI cells assessed as cell growth at 10 uM after 48 hrs by sulforhodamine B assay relative to control; conditions: read-out: Activity; outline: as §1
# [16] = tested on: Malme-3M; assay: Anticancer activity against human MALME-3M cells assessed as cell growth at 10 uM after 48 hrs by sulforhodamine B assay relative to control; conditions: read-out: Activity; outline: as §1
# [17] = tested on: M14; assay: Anticancer activity against human M14 cells assessed as cell growth at 10 uM after 48 hrs by sulforhodamine B assay relative to control; conditions: M14, 48 h, read-out: Activity; outline: as §1
# [18] = tested on: SK-MEL-2; assay: Anticancer activity against human SK-MEL-2 cells assessed as cell growth at 10 uM after 48 hrs by sulforhodamine B assay relative to control; conditions: SK-MEL-2, 48 h, read-out: Activity; outline: as §1
# [19] = tested on: SK-MEL-28; assay: Anticancer activity against human SK-MEL-28 cells assessed as cell growth at 10 uM after 48 hrs by sulforhodamine B assay relative to control; conditions: SK-MEL-28, 48 h, read-out: Activity; outline: as §1
# [20] = tested on: UACC-257; assay: Anticancer activity against human UACC257 cells assessed as cell growth at 10 uM after 48 hrs by sulforhodamine B assay relative to control; conditions: UACC-257, 48 h, read-out: Activity; outline: as §2
# [21] = tested on: UACC-62; assay: Anticancer activity against human UACC62 cells assessed as cell growth at 10 uM after 48 hrs by sulforhodamine B assay relative to control; conditions: UACC-62, 48 h, read-out: Activity; outline: as §2
# [22] = tested on: OVCAR-3; assay: Anticancer activity against human OVCAR3 cells assessed as cell growth at 10 uM after 48 hrs by sulforhodamine B assay relative to control; conditions: OVCAR-3, 48 h, read-out: Activity; outline: as §1
# [23] = tested on: OVCAR-5; assay: Anticancer activity against human OVCAR5 cells assessed as cell growth at 10 uM after 48 hrs by sulforhodamine B assay relative to control; conditions: OVCAR-5, 48 h, read-out: Activity; outline: as §1
# [24] = tested on: OVCAR-8; assay: Anticancer activity against human OVCAR8 cells assessed as cell growth at 10 uM after 48 hrs by sulforhodamine B assay relative to control; conditions: OVCAR-8, 48 h, read-out: Activity; outline: as §1
# [25] = tested on: 786-0; assay: Anticancer activity against human 786-0 cells assessed as cell growth at 10 uM after 48 hrs by sulforhodamine B assay relative to control; conditions: 786-0, 48 h, read-out: Activity; outline: as §1
# [26] = tested on: ACHN; assay: Anticancer activity against human ACHN cells assessed as cell growth at 10 uM after 48 hrs by sulforhodamine B assay relative to control; conditions: read-out: Activity; outline: as §1
# [27] = tested on: CAKI-1; assay: Anticancer activity against human Caki1 cells assessed as cell growth at 10 uM after 48 hrs by sulforhodamine B assay relative to control; conditions: CAKI-1, 48 h, read-out: Activity; outline: as §1
# [28] = tested on: SN12C; assay: Anticancer activity against human SN12C cells assessed as cell growth at 10 uM after 48 hrs by sulforhodamine B assay relative to control; conditions: read-out: Activity; outline: as §1
# [29] = tested on: TK-10; assay: Anticancer activity against human TK10 cells assessed as cell growth at 10 uM after 48 hrs by sulforhodamine B assay relative to control; conditions: TK-10, 48 h, read-out: Activity; outline: as §2
# [30] = tested on: UO-31; assay: Anticancer activity against human UO31 cells assessed as cell growth at 10 uM after 48 hrs by sulforhodamine B assay relative to control; conditions: UO-31, 48 h, read-out: Activity; outline: as §2
# [31] = tested on: PC-3; assay: Anticancer activity against human PC3 cells assessed as cell growth at 10 uM after 48 hrs by sulforhodamine B assay relative to control; conditions: PC-3, 48 h, read-out: Activity; outline: as §1
# [32] = tested on: Hs-578T; assay: Anticancer activity against human Hs 578T cells assessed as cell growth at 10 uM after 48 hrs by sulforhodamine B assay relative to control; conditions: read-out: Activity; outline: as §1
# [33] = tested on: T47D; assay: Anticancer activity against human T47D cells assessed as cell growth at 10 uM after 48 hrs by sulforhodamine B assay relative to control; conditions: read-out: Activity; outline: as §2
Structure (SMILES),growth at 10 µM [1] [%],growth at 10 µM [2] [%],growth at 10 µM [3] [%],growth at 10 µM [4] [%],growth at 10 µM [5] [%],growth at 10 µM [6] [%],growth at 10 µM [7] [%],growth at 10 µM [8] [%],growth at 10 µM [9] [%],growth at 10 µM [10] [%],growth at 10 µM [11] [%],growth at 10 µM [12] [%],growth at 10 µM [13] [%],growth at 10 µM [14] [%],growth at 10 µM [15] [%],growth at 10 µM [16] [%],growth at 10 µM [17] [%],growth at 10 µM [18] [%],growth at 10 µM [19] [%],growth at 10 µM [20] [%],also measured
C=C1CC[C@@H]2[C@](C)(COC(C)=O)[C@H](OC(C)=O)CC[C@@]2(C)[C@H]1CC(Nc1ccc(S(=O)(=O)Nc2ncccn2)cc1)C1=CCOC1=O (some centres undefined),-26.2,-8.69,-12.7,-4.43,68.3,126,-16.6,-67.7,32,-51.4,-48.6,18.3,68,-19,-79.8,-4.93,4.76,41.9,-17.7,16.6,growth at 10 µM [21]: 3.93%; growth at 10 µM [22]: -80.6%; growth at 10 µM [23]: -1.98%; growth at 10 µM [24]: 3.81%; growth at 10 µM [25]: -10.1%; growth at 10 µM [26]: -56.1%; growth at 10 µM [27]: 50.2%; growth at 10 µM [28]: 7.64%; growth at 10 µM [29]: 35.1%; growth at 10 µM [30]: -17.9%; growth at 10 µM [31]: 15.1%; growth at 10 µM [32]: 51.2%; growth at 10 µM [33]: 42.3%
C=C1CC[C@@H]2[C@](C)(COC(C)=O)[C@H](OC(C)=O)CC[C@@]2(C)[C@H]1CC(Nc1ccc(S(=O)(=O)Nc2nccs2)cc1)C1=CCOC1=O (some centres undefined),-27.7,-4.45,-13.3,-5.84,73.4,120,-14,-61.9,54.2,-39.2,-42.7,21.3,73,4.21,-88.3,0.4,8.12,28.4,-16.3,22.4,growth at 10 µM [21]: 21.2%; growth at 10 µM [22]: -70.2%; growth at 10 µM [23]: 7.82%; growth at 10 µM [24]: 4.39%; growth at 10 µM [25]: 6.27%; growth at 10 µM [26]: -46.6%; growth at 10 µM [27]: 55.9%; growth at 10 µM [28]: 15.6%; growth at 10 µM [29]: 55%; growth at 10 µM [30]: 13.5%; growth at 10 µM [31]: 21.8%; growth at 10 µM [32]: 51.9%; growth at 10 µM [33]: 34.6%
C=C1CC[C@@H]2[C@](C)(COC(C)=O)[C@H](OC(C)=O)CC[C@@]2(C)[C@H]1CC(Nc1ccc(S(=O)(=O)Nc2cc(C)on2)cc1)C1=CCOC1=O (some centres undefined),-19.1,-7.86,-15.2,1.4,82,60.2,79.5,-20.2,68.3,0.18,-11,67.3,100,30,-72.7,56.6,29.9,63,38.1,69,growth at 10 µM [21]: 19.8%; growth at 10 µM [22]: 7.95%; growth at 10 µM [23]: 52.2%; growth at 10 µM [24]: 16.1%; growth at 10 µM [25]: 89.8%; growth at 10 µM [26]: 19.5%; growth at 10 µM [27]: 44%; growth at 10 µM [28]: 31.8%; growth at 10 µM [29]: 58.4%; growth at 10 µM [30]: 56.9%; growth at 10 µM [31]: 70.8%; growth at 10 µM [32]: 89.5%; growth at 10 µM [33]: 63.6%
